Compounds with a hit are over-represented: about 4.7% of the library has one in this group of screens.
MC4R antagonist: blocks human MC4R cAMP signaling | AID 540295 | 0.48% of 360,000 active | P32245 | inhibition, % at 6.5 µM | MC4R-expressing cells, MTII-stimulated cAMP, LANCE TR-FRET;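 active = inhibition above its plate's cutoff, the mean of tested wells on that plate plus 3 SD, cut at about 29% in these data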;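 also: 0% = Melanotan II alone and 100% = Melanotan II plus saturating MCL0020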
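Material – human MC4R-expressing U2OS cells · Repeats – no replicates · Detection – TR-FRET with Eu-cAMP and labeled anti-cAMP, 671 nm · Times – compound 30 min, challenge 1 h, detection 1 h · Compound – single nominal compound dose of 6.5 µM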
AHR act: activators of human aryl hydrocarbon receptor | 2.5% of 320,000 active | AHR-responsive luciferase reporter cells, luminescence | activation, % at 5 µM; in the data active = activation above about 47%;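 also: 0% = vehicle wells and 100% = reference agonist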
GAA850 FXN act: increases GAA850 frataxin promoter reporter activity. HEK293 lucGAA850 FXN promoter luciferase reporter, 24 h; percent of 10 µM SAHA response. activation, % at 6 µM. 0.56% of 360,000 active. AID 540364;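 active = activation above the average of all compounds screened plus 3 SD, cutoff fixed separately per campaign, cut at about 7.5% in these data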;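 also: 0% = DMSO wells and 100% = 10 µM SAHA wells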
HTR2A ag: agonists of mouse serotonin 5-HT2A receptor (HTR2A); 0.66% of 360,000 active; P35363; CHO-K1 mHTR2A beta-arrestin complementation, luminescence; percent of 30 µM serotonin response; activation, % at 7.6 µM;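 active = activation above a run cutoff, the mean activation of all tested compounds plus 3 SD, cut at about 14% in these data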;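 also: 0% = plate median of compound wells and 100% = 30 µM serotonin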
MC4R barr agon: human MC4R agonism via beta-arrestin; AID 540308; U2OS MC4R beta-arrestin complementation, luminescence; percent of melanotan II response, DMSO zero; activation, % at 8.9 µM; P32245; 0.98% of 360,000 active;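 active = activation above a per-plate cutoff, the mean activation of sample wells on that plate plus 3 SD, cut at about 8% in these data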
GAA30 counter: counter-screen for GAA850 frataxin promoter activators: GAA30 promoter activation. shares compounds with GAA850 FXN act. HEK293 lucGAA30 FXN promoter luciferase, 24 h; DMSO = 0%, 5 µM ipriflavone = 100%. activation, % at 6 µM. 66% of 1,900 active. AID 588350;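 active = mean activation above the mean of solvent-only control wells plus 3 SD, cut at about 22% in these data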;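 also: counterscreen of GAA850 promoter hits where activity marks nonselective or luminescence artifacts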
GAA850 confirm: GAA850 FXN promoter activation confirmation; HEK293 lucGAA850 FXN promoter luciferase reporter, 24 h; 100% = activation by SAHA; 86% of 1,900 active; shares compounds with GAA850 FXN act; AID 588351; activation, % at 6 µM;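 active = mean activation above a set limit taken from the primary screen, cut at about 8% in these data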;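 also: 0% = DMSO wells and 100% = 10 µM SAHA wells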
Active calls of the source: *; . = not tested or not shown; ! = a repeat was not active.

SMILES | MC4R antagonist | AHR act | GAA850 FXN act | HTR2A ag | MC4R barr agon | GAA30 counter | GAA850 confirm
Cc1ccc(CN2CCNC(=O)C2CC(=O)NCCCn2nnc3ccccc32)cc1 (stereo not drawn) | 3 | . | 2 | 1 | -2 | . | .
C#CCOCCOCCOCCNc1nc(N2CCN(C(=O)CCCCCCCCCCNC(=O)[C@@H](CCSC)n3cc(CCO)nn3)CC2)nc(N2CCN(C(=O)CCCCCCCCCCNC(=O)[C@H]([C@@H](C)CC)n3cc(CCCCCN)nn3)CC2)n1 | . | 0 | . | . | . | . | .
CC(=O)c1cccc(NC(=O)C2C3C=CC(C3)C2C(=O)O)c1 (stereo not drawn) | 2 | 1 | -1 | 1 | 1 | . | .
Cc1ccc(C)c(Sc2ccc(S(=O)(=O)Nc3ccc(C(=O)O)cc3)cc2)c1 | 7 | -1 | 0 | 10 | -1 | . | .
Cc1ccc(NN2C(=O)C=C(c3ccc(Cl)cc3)C2=O)cc1 | 11 | 2 | 9.5* | 4 | -4 | -6 | 18*
COc1cccc(C(=O)NN2C(=S)N(c3ccccc3)C(=O)C2CC(N)=O)c1 (stereo not drawn) | 3 | -1 | 7.8* | 2 | -1 | 107* | 29*
COc1cc(NC(=O)CCC(=O)N2CCN(S(=O)(=O)c3ccc(C)cc3)CC2)cc(OC)c1 | 2 | . | 1 | 10 | 0 | . | .
Cc1ccnc(NC(=O)CNC(=O)COc2ccccc2)c1 | 0 | 5 | 7.9* | 10 | -1 | 100* | 40*
CC1(C)CC(=O)c2ccc(OCc3ccc([N+](=O)[O-])cc3)cc2O1 | 1 | 24 | 8.4* | -2 | -2 | 136* | 50*
CC1(C)CC1C(=O)Nc1ccc([N+](=O)[O-])cc1Br (stereo not drawn) | -1 | 1 | 7.8* | 5 | -3 | 18 | 7
Cc1ccc(NC(=O)NC2CCCCCCC2)cc1C | -2 | . | 9.7* | 6 | 3 | 93* | 36*
Cc1ccc(C#N)c(SCCN2CCCCC2)n1 | -4 | . | 1 | -8 | -2 | . | .
O=C1Nc2ccccc2Nc2ccc([N+](=O)[O-])cc21 | 22 | 31 | 8.3* | -7 | -2 | 115* | 35*
COc1ccc(-c2noc(N3CCC(C(=O)Nc4ccc(OC)cc4OC)CC3)n2)cc1 | 9 | -6 | -4 | -3 | 2 | . | .
CC1(C)CC(=O)c2c(O)cc(OCc3ccc(Br)cc3)cc2O1 | 3 | 12 | 9.4* | -4 | -1 | 99* | 36*
CCS(=O)(=O)Nc1cc(-c2nc3cccnc3s2)ccc1C | 1 | 70* | 7.9* | 0 | -2 | 117* | 34*
CC1=C([N+](=O)[O-])C(c2cccc(Br)c2)C2=C(N1)c1ccccc1C2=O (stereo not drawn) | -17 | 19 | 15* | -3 | -4 | -13 | 35*
O=C(O)c1ccc(N/N=C/c2cc3ccccc3nc2Cl)cc1 | -8 | 28 | 11* | 0 | 0 | 120* | 47*
CON/C=N/C(=S)Nc1ncc(C(F)(F)F)cc1Cl | 20 | 12 | 0 | 2 | 6 | . | .
CSc1nc2nc(Cl)c(Cl)nc2[nH]1 | 5 | . | 3 | 1 | 0 | . | .
Nc1cc(N)nc(SCC(=O)NC2CCCCCCC2)n1 | -3 | . | 2 | 8 | -5 | . | .
CN(CC(=O)Nc1cccc(F)c1)C(=O)CCCN1C(=O)c2cccc3cccc(c23)C1=O | 8 | -12 | 14* | 4 | -1 | 30* | 11*
Cc1ccc(N(CC(=O)NC(C)(C)C)C(=O)CNC(=O)c2cccs2)c(C)c1 | 2 | 2 | 1 | -1 | -2 | . | .
CC(C)OP(=O)(c1ccc(N(C)C)cc1)C(Nc1ccccc1)c1ccccc1 (stereo not drawn) | 7 | 4 | 8.0* | 8 | 0 | 12 | 13*
COc1ccccc1NC(=O)c1sc2ncn(CC(=O)Nc3ccccc3)c(=O)c2c1C | 6 | 20 | 13* | -4 | 0 | -4 | 0
SMILES | MC4R antagonist | AHR act | GAA850 FXN act | HTR2A ag | MC4R barr agon | GAA30 counter | GAA850 confirm
C/C(=N/N=C/c1ccccc1O)c1ccccc1O | 0 | 11 | 3 | 0 | 2 | . | .
O=C(Cc1nc2ccccc2[nH]c1=O)c1ccccc1 | -13 | . | 8.8* | -1 | -2 | 140* | 53*
CCn1c(SCC(=O)Nc2sccc2C(N)=O)nnc1C1CC1 | 4 | 2 | 2 | 2 | -1 | . | .
CCCCn1c(N)c(N(CC(C)C)C(=O)CCCc2nc3ccccc3s2)c(=O)[nH]c1=O | 0 | -1 | 1 | 2 | -3 | . | .
COc1cc(NC(=O)c2ccc3c(SCC(=O)O)c4c(nc3c2)CCC4)cc(OC)c1OC | -10 | 1 | 1 | -3 | 0 | . | .
COc1cc(OC)nc(Nc2nc(C(N)CCc3ccccc3)cs2)n1 (stereo not drawn) | 0 | . | 9.0* | -3 | 7 | 21 | 17*
CC1(C(=O)NS(=O)(=O)c2cccc(F)c2)CCN1C(=O)c1cccc(F)c1 (stereo not drawn) | 6 | . | -1 | -1 | -1 | . | .
Cc1ccccc1-c1nc(C#N)c(N2CCCCC2)o1 | -13 | 0 | 0 | -3 | -3 | . | .
CN(C)c1ccc(Cc2cc3c(O)ccc(O)c3cc(Cc3ccc(N(C)C)cc3)c2=O)cc1 | -12 | . | 14* | -2 | -5 | 16 | 23*
COc1nc(NCCO)nc(Nc2ccccc2F)n1 | 12 | 6 | 14* | -1 | -1 | 86* | 25*
COc1ccc([C@@H]2[C@@H]3C(=O)N(C(C)(C)C)C(=O)[C@@H]3[C@]3(C)C(=O)N(c4cccc(Br)c4)C(=O)N23)cc1 | 4 | 5 | 11* | 4 | -1 | 10 | 7
Clc1cccc(Cc2c(C3CCCCC3)nc3ccc(Cl)cn23)c1 | . | . | . | -3 | . | . | .
Cc1ccc2nc(NC(=O)Cc3cccs3)sc2c1 | 12 | -11 | 0 | 0 | -1 | . | .
COc1ccc(C(=O)c2sc(Nc3ccccc3)nc2N)cc1OC | -15 | 6 | 9.2* | -5 | -1 | -20 | 38*
CCOC(=O)C1(C)CCCCCN1C(=O)c1ccc(C(F)(F)F)nc1C (stereo not drawn) | 1 | . | 1 | 6 | 0 | . | .
CN(C)C(=O)c1ccc(NC(=O)c2cccc(S(=O)(=O)N3CCCc4ccccc43)c2)cc1 | 13 | 3 | 2 | -1 | 2 | . | .
S=c1[nH]nc(-c2cc(-c3ccccc3)n[nH]2)n1/N=C/C(Br)=C/c1ccccc1 | 6 | 8 | 12* | 1 | 1 | -42 | 26*
CC(C)(C)NC(=O)C(c1ccncc1)n1c(-c2ccc(C(F)(F)F)cc2)nc2ccccc21 (stereo not drawn) | . | . | . | -6 | . | . | .
O=C(O)CSc1nc(-c2ccccc2)nc2c1oc1ccccc12 | 4 | 18 | 0 | 1 | -1 | . | .
